This test has as its system Plasmodium falciparum. Nature of the test: In vitro antimalarial activity against Plasmodium falciparum. It counts as functional, organism-based. Put shortly: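 Method follows earlier published work. Each compound tested in quadruplicate. IC50 derived from fitted concentration–response curves. Artemisinin run as a concurrent control, with n = 20 for the control.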
In the case of `COC1(c2ccc(S(C)(=O)=O)cc2)C=CC2(CCCCCC2)OO1` (configuration not stated), the midpoint of inhibition, the IC50, lay at 31 nM. The figure for `COc1ccc(C2(OC)C=CC3(CCC3)OO2)cc1` (configuration not stated) is 160 nM. The figure for `COC1(c2ccc(S(C)(=O)=O)cc2)C=CC2(CCCCC2)OO1` (configuration not stated) is 56 nM. The figure for `COC1(c2ccc(OC(F)(F)F)cc2)C=CC2(CCCCCC2)OO1` (configuration not stated) is 61 nM; for `COC1(c2ccccc2)C=CC2(CCCCCC2)OO1` (configuration not stated) it is 220 nM. `COC1(c2ccc(F)cc2)C=CC2(CCCCCC2)OO1` (configuration not stated) came in with an IC50 of 85 nM. Take `CCc1ccc(C2(OC)C=CC3(CCCCCC3)OO2)cc1` (configuration not stated): the IC50 is 180 nM.

Turning to `COC1(c2ccccc2)C=CC2(CCCC2)OO1` (configuration not stated), half-maximal inhibition (IC50) required 190 nM.

As to `COC1(c2ccc([N+](=O)[O-])cc2)C=CC2(CCCCC2)OO1` (configuration not stated), the 50% inhibitory concentration (IC50) was 46 nM. Turning to `COc1ccc(C2(OC)C=CC3(CCCCCC3)OO2)cc1` (configuration not stated), the half-inhibitory concentration (IC50) was 210 nM. The figure for `COC1(c2ccc(SC)cc2)C=CC2(CCCCC2)OO1` (configuration not stated) is 160 nM; for `COC1(c2ccccc2)C=CC2(CCCCC2)OO1` (configuration not stated) it is 280 nM; for `CC(C)OC1(c2ccc(Cl)cc2)C=CC2(CCCCCC2)OO1` (configuration not stated) it is 1100 nM. Then `COC1(c2ccc(Cl)cc2)C=CC2(CCCCC2)OO1` (configuration not stated), with 100 nM; and `CC1(C)C=CC(O)(c2ccccc2)OO1` (configuration not stated), with above 2500 nM; and `COC1(c2ccc(Cl)cc2)C=CC2(CCCCCC2)OO1` (configuration not stated), with 58 nM.

In turn, `COC1(c2ccc(SC)cc2)C=CC2(CCCCCC2)OO1` (configuration not stated) registered an IC50 of 78 nM.

In turn, `COC1(c2ccc(F)cc2)C=CC2(CCCCC2)OO1` (configuration not stated) came in with an IC50 of 200 nM. The figure for `COc1ccc(C2(OC)C=CC3(CCCCC3)OO2)cc1` (configuration not stated) is 180 nM; for `COc1cc(C2(OC)C=CC3(CCCCCC3)OO2)cc(OC)c1OC` (configuration not stated) it is 120 nM. The figure for `COC1(c2ccccc2)C=CC(C)(C)OO1` (configuration not stated) is 1100 nM; for `C[C@@H]1CC[C@H]2[C@@H](C)C(=O)O[C@@H]3O[C@@]4(C)CC[C@@H]1[C@]32OO4` [ARTEMISININ] it is 8.4 nM.

The values above are taken from ChEMBL document CHEMBL1131249, “Antimalarial cyclic peroxy ketals” (J Med Chem, 1998).
